The nature of series [1]: Inhibition of HCV isolate BK NS4A-tethered single chain NS3 serine protease. Set-up: species or system Hepatitis C virus (isolate BK). The procedure, abridged: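 Continuous (kinetic) assay using the NS4A-tethered single-chain NS3 serine protease. The result is reported as K_i*, an equilibrium constant covering the reversible covalent ketone–serine adduct plus other inhibitor–enzyme contacts.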

Series [2] in a line: Selectivity for HCV isolate BK NS4A-tethered single chain NS3 serine protease over human neutrophil elastase.
For the next series, the system named is Hepatitis C virus. The series can be described thus: Antiviral activity against HCV in human Huh7 cells by replicon-based ELISA. Type of series: functional, Hepacivirus hominis. Particulars: Huh-7. The procedure, abridged: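 Replicon assay run only on compounds with good enzyme potency. The value is EC90, the concentration that inhibits 90% of replicon replication.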
(A replicon is a self-replicating genome or part of one, used to study replication in cells.)

Series [3] can be described thus: (§1) AUC in rat at 3 mg/kg, po. As to conditions: plasma. The format is ADME, organism-based, Plasma. The arrangement: dose 3 mg/kg, route oral.
Series [4] can be described thus: Bioavailability in monkey. The format is ADME, organism-based, Macaca mulatta. As to conditions: rhesus monkey, in vivo.
Series [5] in a line: Bioavailability in dog. The format is ADME, organism-based, Canis lupus familiaris. As to conditions: in vivo.
For a further series, the system named is Rattus norvegicus. The description is as §1. The format is ADME, organism-based, Plasma. Set-up: dose 3 mg/kg, route oral. As to conditions: in vivo.

Molecules are shown by their SMILES. Calls of active or inactive are those of the source. The rule behind the calls is not given here.

As a reminder, the Ki is the dissociation constant of the complex between target and ligand, obtained from inhibition or displacement. As a reminder, the EC90 is the concentration needed for an effect of 90%. As usually defined, the AUC is concentration integrated over time. As to `C=CCNC(=O)C(=O)C(CCCC)NC(=O)[C@@H]1[C@@H]2[C@H](CN1C(=O)[C@@H](NC(=O)N[C@H](CN1Cc3ccccc3S1(=O)=O)C(C)(C)C)C(C)(C)C)C2(C)C` (some centres not stated), the inhibitory constant (Ki) in series [1] was found to be 0.005 µM. The Selectivity ratio in series [2] stood at 6100. Besides, in the series on Hepatitis C virus, the 90% effect level (EC90) was put at 0.08 µM. The exposure (AUC) in series [3] came out at 1430 nM·h.

Take `C=CCNC(=O)C(=O)C(CC1CC1)NC(=O)[C@@H]1[C@@H]2[C@H](CN1C(=O)[C@@H](NC(=O)N[C@H](CN1Cc3ccccc3S1(=O)=O)C(C)(C)C)C(C)(C)C)C2(C)C` (some centres not stated): the affinity in series [1] corresponds to a Ki of 0.007 µM. The Selectivity ratio in series [2] was 1600. Also, the 90% effect level in the series with Hepatitis C virus (EC90) was put at 0.15 µM. The same compound showed an AUC in series [3] of 705 nM·h.

The compound `C=CCNC(=O)C(=O)C(CCC)NC(=O)[C@@H]1[C@@H]2[C@H](CN1C(=O)[C@@H](NC(=O)N[C@H](CN1CCCNS1(=O)=O)C(C)(C)C)C(C)(C)C)C2(C)C` (some centres not stated) had an inhibition constant (Ki) in series [1] of 0.059 µM. Besides, the Selectivity ratio in series [2] was 80. In the series on Hepatitis C virus, this compound registered an EC90 of 0.35 µM.

`C=CCNC(=O)C(=O)C(CCC)NC(=O)[C@@H]1[C@@H]2[C@H](CN1C(=O)[C@@H](NC(=O)N[C@H](CN1Cc3ccccc3S1(=O)=O)C1CCCCC1)C(C)(C)C)C2(C)C` (some centres not stated) had an inhibition constant (Ki) in series [1] of 0.018 µM. In addition, the Selectivity ratio in series [2] is 55. In addition, the EC90 entry with Hepatitis C virus (Hepacivirus hominis) is “inactive”.

By bioavailability is commonly meant the share of a dose that reaches the circulation, judged against a reference dose that is usually intravenous. `CC(C)(C)NC(=O)N[C@H](C(=O)N1C[C@H]2[C@@H]([C@H]1C(=O)NC(CC1CCC1)C(=O)C(N)=O)C2(C)C)C(C)(C)C` (some centres not stated) [BOCEPREVIR] registered a Ki in series [1] of 0.014 µM. Further, the EC90 with Hepatitis C virus is 0.35 µM. Moreover, the bioavailability in series [4] was 4%; in series [5] it was 34%.

In turn, `C=CCNC(=O)C(=O)C(CCC)NC(=O)[C@@H]1[C@@H]2[C@H](CN1C(=O)[C@@H](NC(=O)N[C@H](CN1C(=O)c3ccccc3S1(=O)=O)C(C)(C)C)C(C)(C)C)C2(C)C` (some centres not stated) showed an inhibition constant (Ki) in series [1] of 0.015 µM. The Selectivity ratio in series [2] turned out to be 310. This compound also returned an EC90 in the series on Hepatitis C virus of 0.23 µM.

On to `C=CCNC(=O)C(=O)C(CCC)NC(=O)[C@@H]1[C@@H]2[C@H](CN1C(=O)[C@@H](NC(=O)N[C@H](CN1CCCN(C)S1(=O)=O)C(C)(C)C)C(C)(C)C)C2(C)C` (some centres not stated), for which the Ki in series [1] amounted to 0.014 µM. The Selectivity ratio in series [2] came to 490. Besides, in the series on Hepatitis C virus, the EC90 worked out at 0.15 µM. Also, the area under the curve (AUC) in series [3] was found to be 200 nM·h.

Turning to `C=CCNC(=O)C(=O)C(CC1CCC1)NC(=O)[C@@H]1[C@@H]2[C@H](CN1C(=O)[C@@H](NC(=O)N[C@H](CN1Cc3ccccc3S1(=O)=O)C(C)(C)C)C(C)(C)C)C2(C)C` (some centres not stated), the Ki in series [1] is 0.03 µM. Moreover, the Selectivity ratio in series [2] is 1500. For the same compound, the result in the series on Hepatitis C virus (Hepacivirus hominis) was inactive. In addition, the Activity entry in the series with Rattus norvegicus was “Not Active”.

As for `C=CCNC(=O)C(=O)C(CCC)NC(=O)[C@@H]1[C@@H]2[C@H](CN1C(=O)[C@@H](NC(=O)N[C@H](CN1CCCCS1(=O)=O)C(C)(C)C)C(C)(C)C)C2(C)C` (some centres not stated), the Ki in series [1] is 0.006 µM. For the same compound, the Selectivity ratio in series [2] amounted to 650. This compound displayed a 90% effect concentration (EC90) in the series with Hepatitis C virus of 0.2 µM. For the same compound, the AUC in series [3] was determined as 670 nM·h.

In series [1], `C=CCNC(=O)C(=O)C(CCC)NC(=O)[C@@H]1[C@@H]2[C@H](CN1C(=O)[C@@H](NC(=O)N[C@H](CN1Cc3sccc3S1(=O)=O)C(C)(C)C)C1(C)CCCCC1)C2(C)C` (some centres not stated) displayed a Ki of 0.003 µM. Moreover, the Selectivity ratio in series [2] came to 68. In addition, in the series on Hepatitis C virus, the EC90 was 0.1 µM.

Take `C=CCNC(=O)C(=O)C(CCC)NC(=O)[C@@H]1[C@@H]2[C@H](CN1C(=O)[C@@H](NC(=O)N[C@H](CN1Cc3ccccc3S1(=O)=O)C(C)(C)C)C1CCCCC1)C2(C)C` (some centres not stated): the affinity in series [1], expressed as Ki, was 0.007 µM. Moreover, in series [2], the Selectivity ratio stood at 19. The same compound yielded a concentration for an effect of 90% (EC90) with Hepatitis C virus of 0.15 µM.

`C=CCNC(=O)C(=O)C(CCC)NC(=O)[C@@H]1[C@@H]2[C@H](CN1C(=O)[C@@H](NC(=O)N[C@H](CN1Cc3sccc3S1(=O)=O)C(C)(C)C)C(C)(C)C)C2(C)C` (some centres not stated) came in with an inhibition constant Ki in series [1] of 0.01 µM. Further, the Selectivity ratio in series [2] was 150. The same compound displayed an EC90 with Hepatitis C virus of 0.15 µM. The compound further showed an AUC in series [3] of 430 nM·h.

The compound `C=CCNC(=O)C(=O)C(CCC)NC(=O)[C@@H]1[C@@H]2[C@H](CN1C(=O)[C@@H](NC(=O)NC1(CN3Cc4sccc4S3(=O)=O)CCCCC1)C(C)(C)C)C2(C)C` (some centres not stated) registered an inhibition constant (Ki) in series [1] of 0.041 µM. The Selectivity ratio in series [2] was 130. Also, it took 0.4 µM to reach the 90% level in the series on Hepatitis C virus (EC90).

`C=CCNC(=O)C(=O)C(CCC)NC(=O)[C@@H]1[C@@H]2[C@H](CN1C(=O)[C@@H](NC(=O)N[C@H](CN1Cc3sccc3S1(=O)=O)C(C)(C)C)C1CCCCC1)C2(C)C` (some centres not stated): in series [1], affinity was put at a Ki of 0.014 µM. Moreover, in series [2], the Selectivity ratio was found to be 10. Moreover, it took 0.1 µM to reach the 90% level in the series with Hepatitis C virus (EC90).

On to `C=CCNC(=O)C(=O)C(CCC)NC(=O)[C@@H]1[C@@H]2[C@H](CN1C(=O)[C@@H](NC(=O)N[C@H](CN1Cc3ccccc3S1(=O)=O)C(C)(C)C)C(C)(C)C)C2(C)C` (some centres not stated), for which the inhibition constant Ki in series [1] was 0.003 µM. Besides, the Selectivity ratio in series [2] came to 650. This compound also returned an area under the curve (AUC) in series [3] of 373 nM·h.

For `C=CCNC(=O)C(=O)C(CCC)NC(=O)[C@@H]1[C@@H]2[C@H](CN1C(=O)[C@@H](NC(=O)N[C@H](CN1CCCS1(=O)=O)C(C)(C)C)C(C)(C)C)C2(C)C` (some centres not stated), the inhibition constant (Ki) in series [1] stood at 0.011 µM. For the same compound, the Selectivity ratio in series [2] worked out at 230. For the same compound, in the series on Hepatitis C virus, the EC90 stood at 0.2 µM. Further, the exposure (AUC) in series [3] was 90 nM·h.

In series [1], `C=CCNC(=O)C(=O)C(CCC)NC(=O)[C@@H]1[C@@H]2[C@H](CN1C(=O)[C@@H](NC(=O)N[C@H](CN1CCCCS1(=O)=O)C1CCCCC1)C(C)(C)C)C2(C)C` (some centres not stated) showed an inhibition constant Ki of 0.03 µM. In addition, in series [2], the Selectivity ratio was determined as 50. The compound further yielded a concentration for an effect of 90% (EC90) with Hepatitis C virus of 0.25 µM. For the same compound, in series [3], the AUC came out at 180 nM·h.

Consider `C=CCNC(=O)C(=O)C(CCC)NC(=O)[C@@H]1[C@@H]2[C@H](CN1C(=O)[C@@H](NC(=O)N[C@H](CN1Cc3ccccc3S1(=O)=O)C(C)(C)C)C1(C)CCCCC1)C2(C)C` (some centres not stated), for which the Ki in series [1] came to 0.005 µM. Also, the Selectivity ratio in series [2] was 50. This compound displayed a concentration for an effect of 90% (EC90) in the series with Hepatitis C virus of 0.15 µM.

In series [1], `C#CCCC(NC(=O)[C@@H]1[C@@H]2[C@H](CN1C(=O)[C@@H](NC(=O)N[C@H](CN1Cc3ccccc3S1(=O)=O)C(C)(C)C)C(C)(C)C)C2(C)C)C(=O)C(=O)NCC=C` (some centres not stated) returned an inhibition constant (Ki) of 0.0009 µM. Besides, in series [2], the Selectivity ratio came to 380. The EC90 with Hepatitis C virus came out at 0.25 µM. For the same compound, the Activity result with Rattus norvegicus is “Not Active”.

The values above are taken from ChEMBL document CHEMBL1152718, “Novel potent inhibitors of hepatitis C virus (HCV) NS3 protease with cyclic sulfonyl P3 cappings” (Bioorg Med Chem Lett, 2009).
